Assay results as given in ChEMBL document CHEMBL4014306, “Pyrazolopyrimidines as Potent Stimulators for Transient Receptor Potential Canonical 3/6/7 Channels” (J Med Chem, 2017).
The source made the active and inactive calls.

Experiments:
Type in all cases: cell-based
[1] = target: T1, Transient receptor potential cation channel subfamily V member 3 (Mus musculus) (UniProt Q8K424); assay: Agonist activity at mouse TRPV3 expressed in HEK293 cells assessed as increase in intracellular calcium level at 33 uM measured for 2.5 mins by Fluo-8-AM dye based fluorescence assay
T1 sequence (whole entry): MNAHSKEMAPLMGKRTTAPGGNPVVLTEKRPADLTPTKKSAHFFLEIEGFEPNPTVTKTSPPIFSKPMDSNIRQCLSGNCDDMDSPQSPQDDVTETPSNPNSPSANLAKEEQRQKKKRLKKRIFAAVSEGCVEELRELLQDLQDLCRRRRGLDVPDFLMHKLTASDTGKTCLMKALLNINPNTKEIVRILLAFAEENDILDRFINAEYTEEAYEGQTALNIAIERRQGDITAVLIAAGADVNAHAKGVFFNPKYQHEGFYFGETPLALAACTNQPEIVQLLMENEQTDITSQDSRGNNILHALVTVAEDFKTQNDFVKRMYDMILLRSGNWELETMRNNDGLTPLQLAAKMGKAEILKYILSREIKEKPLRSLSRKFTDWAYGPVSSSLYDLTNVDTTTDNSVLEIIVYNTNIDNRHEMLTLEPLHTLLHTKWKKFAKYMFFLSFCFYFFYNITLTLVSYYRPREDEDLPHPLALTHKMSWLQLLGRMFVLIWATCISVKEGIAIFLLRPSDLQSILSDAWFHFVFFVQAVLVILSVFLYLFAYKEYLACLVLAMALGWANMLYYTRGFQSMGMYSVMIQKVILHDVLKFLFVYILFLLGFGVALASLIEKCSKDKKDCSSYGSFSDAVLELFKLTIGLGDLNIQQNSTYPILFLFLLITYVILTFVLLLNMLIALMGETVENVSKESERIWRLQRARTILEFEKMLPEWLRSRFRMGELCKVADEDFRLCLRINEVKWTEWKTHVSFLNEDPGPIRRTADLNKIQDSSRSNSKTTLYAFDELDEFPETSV

[2] = target: Transient receptor potential cation channel subfamily V member 1 (Homo sapiens) (UniProt Q8NER1); assay: Agonist activity at human TRPV1 expressed in HEK293 cells assessed as increase in intracellular calcium level at 33 uM measured for 2.5 mins by Fluo-8-AM dye based fluorescence assay
Chain of Transient receptor potential cation channel subfamily V member 1 (Homo sapiens) (Q8NER1 whole entry, the tested form may be a part): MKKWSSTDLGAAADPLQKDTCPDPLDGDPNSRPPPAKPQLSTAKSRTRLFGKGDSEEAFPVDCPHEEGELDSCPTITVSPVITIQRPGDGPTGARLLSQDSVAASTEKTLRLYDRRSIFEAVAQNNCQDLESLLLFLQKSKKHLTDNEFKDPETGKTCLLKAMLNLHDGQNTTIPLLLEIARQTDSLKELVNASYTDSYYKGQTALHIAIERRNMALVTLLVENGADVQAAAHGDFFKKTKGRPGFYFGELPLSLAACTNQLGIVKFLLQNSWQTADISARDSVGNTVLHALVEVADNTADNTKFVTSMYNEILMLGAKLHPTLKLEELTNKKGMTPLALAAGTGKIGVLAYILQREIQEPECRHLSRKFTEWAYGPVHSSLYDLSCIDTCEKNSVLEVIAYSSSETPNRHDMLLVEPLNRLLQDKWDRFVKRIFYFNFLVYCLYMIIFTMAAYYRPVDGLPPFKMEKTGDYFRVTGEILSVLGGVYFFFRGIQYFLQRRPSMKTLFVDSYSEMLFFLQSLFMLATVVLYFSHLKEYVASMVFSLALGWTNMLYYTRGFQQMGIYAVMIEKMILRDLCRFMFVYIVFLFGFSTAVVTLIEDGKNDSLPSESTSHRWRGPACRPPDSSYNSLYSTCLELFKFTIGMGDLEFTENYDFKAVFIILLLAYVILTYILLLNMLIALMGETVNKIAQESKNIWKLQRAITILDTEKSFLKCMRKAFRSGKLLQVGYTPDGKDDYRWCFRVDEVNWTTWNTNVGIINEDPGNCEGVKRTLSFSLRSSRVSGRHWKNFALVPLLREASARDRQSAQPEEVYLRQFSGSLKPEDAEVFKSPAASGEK

[3] = target: T2, Short transient receptor potential channel 6 (Mus musculus) (UniProt Q61143); assay: Antagonist activity at mouse TRPC6 expressed in HEK293 cells co-expressing Gq11-PLCbeta fused M5 receptor assessed as channel desensitization at 20 to 100 uM at +80 mV in presence of 0.1 mM Ca2+ by whole cell patch-clamp method
T2 sequence (whole entry): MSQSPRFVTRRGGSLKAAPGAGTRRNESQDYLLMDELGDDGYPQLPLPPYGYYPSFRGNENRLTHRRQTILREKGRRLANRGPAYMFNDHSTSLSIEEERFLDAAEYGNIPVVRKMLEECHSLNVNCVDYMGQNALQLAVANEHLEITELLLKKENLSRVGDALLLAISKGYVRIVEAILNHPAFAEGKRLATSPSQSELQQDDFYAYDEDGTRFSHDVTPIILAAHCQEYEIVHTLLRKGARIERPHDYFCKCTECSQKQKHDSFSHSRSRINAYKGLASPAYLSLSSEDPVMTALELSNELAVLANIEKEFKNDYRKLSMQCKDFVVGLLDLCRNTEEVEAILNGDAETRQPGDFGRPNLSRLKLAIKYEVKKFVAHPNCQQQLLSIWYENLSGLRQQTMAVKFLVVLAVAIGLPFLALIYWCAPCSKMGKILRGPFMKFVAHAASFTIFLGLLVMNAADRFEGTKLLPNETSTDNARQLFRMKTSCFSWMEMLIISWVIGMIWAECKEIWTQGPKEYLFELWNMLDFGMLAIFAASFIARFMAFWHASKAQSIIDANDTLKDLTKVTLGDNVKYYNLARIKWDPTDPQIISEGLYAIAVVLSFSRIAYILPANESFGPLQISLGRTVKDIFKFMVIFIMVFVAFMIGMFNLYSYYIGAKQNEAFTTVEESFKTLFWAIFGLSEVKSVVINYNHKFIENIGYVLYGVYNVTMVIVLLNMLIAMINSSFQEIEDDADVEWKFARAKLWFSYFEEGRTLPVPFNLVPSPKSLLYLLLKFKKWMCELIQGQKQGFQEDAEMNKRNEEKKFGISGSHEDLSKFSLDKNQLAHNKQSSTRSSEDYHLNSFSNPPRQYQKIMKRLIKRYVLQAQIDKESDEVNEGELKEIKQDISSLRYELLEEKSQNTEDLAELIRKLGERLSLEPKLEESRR
Outline: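 Whole-cell clamp of TRPC6/M5 or TRPC7 HEK293 cells with 0.1 mM Ca2+ bath and 400 nM free Ca2+ pipette. Ramps +100 to −100 mV every 1 s. Increasing concentrations given consecutively by perfusion (TRPC6 highest 20–100 μM; TRPC7 up to 30 μM). Currents at positive and negative potentials followed for desensitization.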

[4] = target: Transient receptor potential cation channel subfamily M member 8 (Mus musculus) (UniProt Q8R4D5); assay: Agonist activity at mouse TRPM8 expressed in HEK293 cells assessed as increase in intracellular calcium level at 33 uM measured for 2.5 mins by Fluo-8-AM dye based fluorescence assay
Chain of Transient receptor potential cation channel subfamily M member 8 (Mus musculus) (Q8R4D5 whole entry): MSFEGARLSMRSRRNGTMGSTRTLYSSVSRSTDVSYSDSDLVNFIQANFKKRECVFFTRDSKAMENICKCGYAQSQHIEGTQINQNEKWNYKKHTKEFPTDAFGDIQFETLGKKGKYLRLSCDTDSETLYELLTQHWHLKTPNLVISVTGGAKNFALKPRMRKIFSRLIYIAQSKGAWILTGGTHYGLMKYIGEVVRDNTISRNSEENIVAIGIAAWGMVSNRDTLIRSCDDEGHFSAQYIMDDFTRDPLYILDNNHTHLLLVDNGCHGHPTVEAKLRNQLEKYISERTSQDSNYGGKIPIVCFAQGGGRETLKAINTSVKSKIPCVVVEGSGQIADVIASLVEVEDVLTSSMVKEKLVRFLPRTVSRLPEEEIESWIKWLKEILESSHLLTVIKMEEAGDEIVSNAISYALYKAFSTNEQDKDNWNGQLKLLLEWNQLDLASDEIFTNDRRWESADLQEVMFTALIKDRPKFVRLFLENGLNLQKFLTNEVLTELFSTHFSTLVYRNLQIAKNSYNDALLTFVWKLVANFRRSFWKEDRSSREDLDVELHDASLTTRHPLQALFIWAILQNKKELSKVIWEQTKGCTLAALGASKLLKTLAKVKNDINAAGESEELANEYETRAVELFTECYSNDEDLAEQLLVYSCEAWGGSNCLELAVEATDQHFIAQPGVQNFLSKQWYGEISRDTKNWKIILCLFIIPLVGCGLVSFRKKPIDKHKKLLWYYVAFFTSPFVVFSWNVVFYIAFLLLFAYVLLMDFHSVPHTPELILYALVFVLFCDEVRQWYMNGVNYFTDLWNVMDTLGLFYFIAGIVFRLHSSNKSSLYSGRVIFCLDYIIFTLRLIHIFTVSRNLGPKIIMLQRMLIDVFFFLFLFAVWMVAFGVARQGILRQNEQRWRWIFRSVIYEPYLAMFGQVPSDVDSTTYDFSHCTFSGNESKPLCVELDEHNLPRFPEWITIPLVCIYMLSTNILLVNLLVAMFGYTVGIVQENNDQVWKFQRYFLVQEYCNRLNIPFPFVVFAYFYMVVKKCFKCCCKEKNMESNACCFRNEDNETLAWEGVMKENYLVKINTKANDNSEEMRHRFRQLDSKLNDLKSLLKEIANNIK

Measured: Activity

CCOC(=O)N1CCC(c2cc(O)n3nc(C)c(-c4ccc(F)cc4)c3n2)CC1
inactive: all assays above

Cc1nn2c(O)cc(C3CCN(C(=O)OCc4ccccc4)CC3)nc2c1-c1ccc(Cl)cc1
inactive: all assays above

Cc1nn2c(O)cc(C3CCN(C(=O)OCc4ccccc4)CC3)nc2c1-c1ccc(F)cc1
inactive: all assays above

CCOC(=O)N1CCC(c2cc(O)n3nc(C)c(-c4ccc(C(F)(F)F)cc4)c3n2)CC1
inactive: all assays above
